The target of this test is Prothrombin (Homo sapiens, UniProt P00734). The test can be described thus: Inhibition of human alpha-thrombin using sarcosine-Pro-Arg-p-nitroanilide as substrate preincubated for 5 mins before substrate addition measured after 10 mins by spectrophotometry. An outline of the steps: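 Human α-thrombin (>95% pure, 5070 U/mg) kept on ice in assay buffer (10 mM Tris, 150 mM NaCl, pH 7.6). Enzyme preincubated with peptide 5 min at 37 °C, then chromogenic substrate added. Final concentrations: 2 nM enzyme, 200 substrate. Nine peptide concentrations, each in triplicate.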
For the compound `Cc1ccc(C[C@H](NC(=O)[C@@H](C)NC(=O)[C@@H]2CCCN2C(=O)[C@@H]2C[C@@H]3CCCC[C@@H]3N2C(=O)[C@@H](N)CCCN=C(N)N)C(N)=O)cc1`, it took 73 µM to reach half-maximal inhibition (IC50).

With `Cc1ccc(C[C@H](NC(=O)[C@@H](C)NC(=O)[C@@H]2CCCN2C(=O)[C@@H]2C[C@@H]3CCCC[C@@H]3N2C(=O)[C@H](N)CCCN=C(N)N)C(N)=O)cc1`, the midpoint of inhibition, the IC50, lay at 4.4 µM.

In the case of `Cc1ccc(C[C@H](NC(=O)[C@@H](C)NC(=O)[C@@H]2CCCN2C(=O)[C@@H]2C[C@@H]3CCCC[C@@H]3N2C(=O)c2cccc(C(=N)N)c2)C(N)=O)cc1`, the IC50 came to 1.03 µM.

Compound `Cc1ccc(C[C@H](NC(=O)[C@@H](C)NC(=O)[C@@H]2CCCN2C(=O)[C@@H]2C[C@@H]3CCCC[C@@H]3N2C(=O)Cc2ccc(C(=N)N)cc2)C(N)=O)cc1` had an IC50 of 0.45 µM.

As for `Cc1ccc(C[C@H](NC(=O)[C@@H](C)NC(=O)[C@@H]2CCCN2C(=O)[C@@H]2C[C@@H]3CCCC[C@@H]3N2C(=O)[C@H](C)CCCN=C(N)N)C(N)=O)cc1`, the IC50 stood at 98 µM.

`Cc1ccc(C[C@H](NC(=O)[C@@H](C)NC(=O)[C@@H]2CCCN2C(=O)[C@@H]2C[C@@H]3CCCC[C@@H]3N2C(=O)[C@H]2CC[C@@H](N=C(N)N)CC2)C(N)=O)cc1`: the IC50 turned out to be 19.5 µM.

The compound `Cc1ccc(C[C@H](NC(=O)[C@@H](C)NC(=O)[C@@H]2CCCN2C(=O)[C@@H]2C[C@@H]3CCCC[C@@H]3N2C(=O)c2ccc(C(=N)N)cc2)C(N)=O)cc1` yielded an IC50 of 0.51 µM.

For the compound `Cc1ccc(C[C@H](NC(=O)[C@@H](C)NC(=O)[C@@H]2CCCN2C(=O)[C@@H]2C[C@@H]3CCCC[C@@H]3N2C(=O)[C@@H](C)CCCN=C(N)N)C(N)=O)cc1`, inhibition was half-maximal at 9.8 µM (IC50).

As to `Cc1ccc(C[C@H](NC(=O)[C@@H](C)NC(=O)[C@@H]2CCCN2C(=O)[C@@H]2C[C@@H]3CCCC[C@@H]3N2C(=O)Cc2cccc(C(=N)N)c2)C(N)=O)cc1`, the IC50 was found to be 26.2 µM.

On to H-RPPGF-OH, for which the IC50 turned out to be 601 µM.

`Cc1ccc(C[C@H](NC(=O)[C@@H](C)NC(=O)[C@@H]2CCCN2C(=O)[C@@H]2C[C@@H]3CCCC[C@@H]3N2C(=O)c2ccc(NC(=N)N)cc2)C(N)=O)cc1` returned an IC50 of 0.57 µM.

`Cc1ccc(C[C@H](NC(=O)[C@@H](C)NC(=O)[C@@H]2CCCN2C(=O)[C@@H]2C[C@@H]3CCCC[C@@H]3N2C(=O)[C@H]2CC[C@H](N=C(N)N)CC2)C(N)=O)cc1` had an IC50 of 2.5 µM.

In general, IC50 refers to the point on the concentration scale where inhibition reaches its midpoint. High values mean lower potency, low ones higher potency.
